Data on 2 compounds can be found in article PMC4245169 (ACS Chemical Biology, 2014).

Assay [1] has as its system E. coli whole cell extract (prokaryotic ribosomal preparation). In words: Cell free translation inhibition, E. coli S30 extract, luciferase reporter. As to conditions: read-out: E. coli IC50, average of three independent experiments. It counts as biochemical. In a few lines:
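Test compound at varying concentrations preincubated 20 min at room temperature with E. coli S30 extract plus all amino acids. Luciferase control template then added and translation run 60 min at 37 °C, stopped on ice 5 min. Luminescence read right after luciferin addition. Triplicates normalised to vehicle control; macrolide positive controls. IC50 by logit regression, averaged over three independent experiments.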
(In general: A reporter such as luciferase makes a cellular process visible.)

Assay [2] relates to rabbit reticulocyte whole cell lysate (eukaryotic ribosomal preparation). In words: Cell free translation inhibition, rabbit reticulocyte lysate. It counts as biochemical. In a few lines:
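Nuclease-treated rabbit reticulocyte lysate was preincubated with test compound at varying concentrations and all amino acids for 20 min at room temperature. Luciferase control template was then added, and translation ran at 30 °C for 90 min before stopping on ice for 5 min. Luminescence was read after luciferin addition. Samples were run in triplicate and normalized to vehicle control. IC50 was fit by logit regression and averaged over three independent experiments.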

Assay [3] relates to E. coli 23S rRNA. In words: CMCT chemical footprinting of 23S rRNA in intact 70S ribosomes. It counts as binding. The note with it: primer 2180; peptolides and 7b 150 μM, clarithromycin 50 μM.
The test system of assay [4] is E. coli 23S rRNA. As to conditions: cited from earlier work.

Each structure is given as a SMILES string.

The IC50 is the concentration at which inhibition is half-maximal. For the compound `CC[C@H]1OC(=O)[C@H](C)[C@@H](O[C@H]2C[C@@](C)(OC)[C@@H](O)[C@H](C)O2)[C@H](C)[C@@H](O[C@@H]2O[C@H](C)C[C@H](N(C)C)[C@H]2O)[C@](C)(OC)C[C@@H](C)C(=O)[C@H](C)[C@@H](O)[C@]1(C)O` [clarithromycin 1, clarithromycin], the IC50 is 320 ± 120 nM in assay [1] and over 250000 nM in assay [2] (read-out: rabbit retic. IC50, cell free translation, luciferase reporter, average of three independent experiments). The “inhibition of eukaryotic translation (in words)” value in assay [2] (RRL, controls at 250 μM) is “inactive”. In assay [3], the “protection of U1963 from CMCT modification” value is “available to CMCT modification”.
Take `CC[C@H]1OC(=O)[C@H](C)C(=O)[C@H](C)[C@@H](O[C@@H]2O[C@H](C)C[C@H](N(C)C)[C@H]2O)[C@](C)(OC)C[C@@H](C)C(=O)[C@H](C)[C@H]2N(CCCCn3cnc(-c4cccnc4)c3)C(=O)O[C@]12C` [TEL, telithromycin]: the “protection of A752” value in assay [4] is “protected”.
